B1: Osa-1-4 twister ribozyme (parent)
chain: CCGCCUAACACUGCCAAUGCCGGUCCCAAGCCCGGAUAAAAGUGGAGGGGGCGG

Variants of: B1
Assay: self-cleavage, relative activity (ratio to wild type); higher = more cleavage; co-transcriptional
Procedure, shortened: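 A DNA template was synthesised for a 54-nucleotide twister ribozyme from Oryza sativa, with 97 % wild-type base and 1 % of each other base at each of the 48 positions downstream of the cleavage site. The ribozyme cleaved itself co-transcriptionally during 2 h of in vitro transcription at 37 °C. Reverse transcription with a template-switching oligonucleotide, PCR amplification and deep sequencing followed, and cleavage status came from reads with or without upstream sequence. Relative activity is the fraction cleaved normalised to wild type.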

Variant	self-cleavage
CCGCCUAACACUGCUAAUGCCGGUCCCAAGCCCGGAUAAAAGUGGAGGGGGCCG [C15U G53C]	0.05
CCGCCUAACACUGCUAAUGCCGGUCCCAAGCCCGGAUAAAAGUGGAGGGGGCUG [C15U G53U]	0.1
CCGCCUAACACUGCUAAUGCCGGUCCCAAGCCCGGAUAAAAGUGGAGGGGGCAG [C15U G53A]	0.12
CCGCCUAACACUGCUAAUGCCGGUCCCAAGCCCGGAUAAAAGUGGAGGGGGCGC [C15U G54C]	0.14
CCGCCUAACACUGCUAAUGCCGGUCCCAAGCCCGGAUAAAAGUGGAGGGGGCGA [C15U G54A]	0.16
CCGCCUAACACUGCUAAUGCCGGUCCCAAGCCCGGAUAAAAGUGGAGGGGGCGU [C15U G54U]	0.43
CCGCCUAACACUGCUAAUGCCGGUCCCAAGCCCGGAUAAAAGUGAAGGGGGCGG [C15U G45A]	0.04
CCGCCUAACACUGCUAAUGCCGGUCCCAAGCCCGGAUAAAAGUGUAGGGGGCGG [C15U G45U]	0.03
CCGCCUAACACUGCUAAUGCCGGUCCCAAGCCCGGAUAAAAGUGCAGGGGGCGG [C15U G45C]	0.04
CCGCCUAACACUGCUAAUGCCGGUCCCAAGCCCGGAUAAAAGUGGAGGGGUCGG [C15U G51U]	0.07
CCGCCUAACACUGCUAAUGCCGGUCCCAAGCCCGGAUAAAAGUGGAGGGGACGG [C15U G51A]	0.15
CCGCCUAACACUGCUAAUGCCGGUCCCAAGCCCGGAUAAAAGUGGAGGGGCCGG [C15U G51C]	0.04
CCGCCUAACACUGCUAAUGCCUGUCCCAAGCCCGGAUAAAAGUGGAGGGGGCGG [C15U G22U]	0.11
CCGCCUAACACUGCUAAUGCCCGUCCCAAGCCCGGAUAAAAGUGGAGGGGGCGG [C15U G22C]	0.03
CCGCCUAACACUGCUAAUGCCGGUCCCAAGCCCGGAUAAAAGUGGAGCGGGCGG [C15U G48C]	0.05
CCGCCUAACACUGCUAAUGCCGGUCCCAAGCCCGGAUAAAAGUGGAGUGGGCGG [C15U G48U]	0.03
CCGCCUAACACUGCUAAUGCCGGUCCCAAGCCCGGAUAAAAGUGGAGAGGGCGG [C15U G48A]	0.05
CCGCCUAACACUGCUAAUGCCGGUCCCAAGCCCGGAUAAAAGUGGAAGGGGCGG [C15U G47A]	0.06
CCGCCUAACACUGCUAAUGCCGGUCCCAAGCCCGGAUAAAAGUGGAUGGGGCGG [C15U G47U]	0.05
CCGCCUAACACUGCUAAUGCCGGUCCCAAGCCCGGAUAAAAGUGGACGGGGCGG [C15U G47C]	0.05
CCGCCUAACACUGCUAAUGCCGGUCCCAAUCCCGGAUAAAAGUGGAGGGGGCGG [C15U G30U]	0.03
CCGCCUAACACUGCUAAUGCCGGUCCCAAACCCGGAUAAAAGUGGAGGGGGCGG [C15U G30A]	0.02
CCGCCUAACACUGCUAAUGCCGGUCCCAACCCCGGAUAAAAGUGGAGGGGGCGG [C15U G30C]	0.02
CCGCCUAACACUGCUAAUGCCGGUCCCAAGCCCGAAUAAAAGUGGAGGGGGCGG [C15U G35A]	0.59
CCGCCUAACACUGCUAAUGCCGGUCCCAAGCCCGUAUAAAAGUGGAGGGGGCGG [C15U G35U]	0.35

Variant	self-cleavage
CCGCCUAACACUGCUAAUGCCGGUCCCAAGCCCGCAUAAAAGUGGAGGGGGCGG [C15U G35C]	0.07
CCGCCUAACACUGCUAAUGCCGGUCCCAAGCCCUGAUAAAAGUGGAGGGGGCGG [C15U G34U]	0.15
CCGCCUAACACUGCUAAUGCCGGUCCCAAGCCCAGAUAAAAGUGGAGGGGGCGG [C15U G34A]	0.21
CCGCCUAACACUGCUAAUGCCGGUCCCAAGCCCCGAUAAAAGUGGAGGGGGCGG [C15U G34C]	0.09
CCGCCUAACACUGCUAAUGCCGGUCCCAAGCCCGGAUAAAAGUGGAGGGCGCGG [C15U G50C]	0.23
CCGCCUAACACUGCUAAUGCCGGUCCCAAGCCCGGAUAAAAGUGGAGGGAGCGG [C15U G50A]	0.47
CCGCCUAACACUGCUAAUGCCGGUCCCAAGCCCGGAUAAAAGUGGAGGGUGCGG [C15U G50U]	0.43
CCGCCUAACACUGCUAAUGCCGGUCCCAAGCCCGGAUAAAAGUAGAGGGGGCGG [C15U G44A]	0.08
CCGCCUAACACUGCUAAUGCCGGUCCCAAGCCCGGAUAAAAGUCGAGGGGGCGG [C15U G44C]	0.23
CCGCCUAACACUGCUAAUGCCGGUCCCAAGCCCGGAUAAAAGUUGAGGGGGCGG [C15U G44U]	0.16
CCGCCUAACACUGCUAAUGCCGAUCCCAAGCCCGGAUAAAAGUGGAGGGGGCGG [C15U G23A]	0.06
CCGCCUAACACUGCUAAUGCCGCUCCCAAGCCCGGAUAAAAGUGGAGGGGGCGG [C15U G23C]	0.03
CCGCCUAACACUGCUAAUGCCGUUCCCAAGCCCGGAUAAAAGUGGAGGGGGCGG [C15U G23U]	0.03
CCGCCUAACACUGCUAAUGCCGGUCCCAAGCCCGGAUAAAAGUGGAGGCGGCGG [C15U G49C]	0.04
CCGCCUAACACUGCUAAUGCCGGUCCCAAGCCCGGAUAAAAGUGGAGGAGGCGG [C15U G49A]	0.05
CCGCCUAACACUGCUAAUGCCGGUCCCAAGCCCGGAUAAAAGUGGAGGUGGCGG [C15U G49U]	0.04
CCGCCUAACACGGCUAAUGCCGGUCCCAAGCCCGGAUAAAAGUGGAGGGGGCGG [C15U U12G]	0.1
CCGCCUAACACCGCUAAUGCCGGUCCCAAGCCCGGAUAAAAGUGGAGGGGGCGG [C15U U12C]	0.06
CCGCCUAACACAGCUAAUGCCGGUCCCAAGCCCGGAUAAAAGUGGAGGGGGCGG [C15U U12A]	0.11
CCGCCUAACACUGCUAAUGCCGGUCCCAAGCCCGGAUAAAAAUGGAGGGGGCGG [C15U G42A]	0.12
CCGCCUAACACUGCUAAUGCCGGUCCCAAGCCCGGAUAAAAUUGGAGGGGGCGG [C15U G42U]	0.06
CCGCCUAACACUGCUAAUGCCGGUCCCAAGCCCGGAUAAAACUGGAGGGGGCGG [C15U G42C]	0.06
CCGCCUAACACUGCUAACGCCGGUCCCAAGCCCGGAUAAAAGUGGAGGGGGCGG [C15U U18C]	0.52
CCGCCUAACACUGCUAAAGCCGGUCCCAAGCCCGGAUAAAAGUGGAGGGGGCGG [C15U U18A]	0.51

— the RNAGym collection of RNA variant scans (doi:10.1002/anie.201605470)
